Reference: ChEMBL document CHEMBL1795271, “7-Alkyl-N(2)-substituted-3-deazaguanines. Synthesis, DNA polymerase III inhibition and antibacterial activity” (Bioorg Med Chem Lett, 2011)
In brackets after ≈: the same amount, converted by molar mass.

How the values were obtained:
[1] = test system: Staphylococcus aureus; test: Antibacterial activity against Staphylococcus aureus ATCC 25923 after 16 to 24 hrs by twofold serial dilution method; assay type: functional
[2] = test system: Staphylococcus aureus; test: Antibacterial activity against Staphylococcus aureus ATCC 13709 (Smith) after 16 to 24 hrs by twofold serial dilution method; assay type: functional
[3] = test system: Staphylococcus aureus; test: Antibacterial activity against methicillin-resistant Staphylococcus aureus ATCC 1094 after 16 to 24 hrs by twofold serial dilution method; assay type: functional
[4] = test system: Enterococcus faecalis; test: Antibacterial activity against Enterococcus faecalis ATCC 29212 after 16 to 24 hrs by twofold serial dilution method; assay type: functional
[5] = test system: Enterococcus faecium; test: Antibacterial activity against Enterococcus faecium ATCC 19434 after 16 to 24 hrs by twofold serial dilution method; assay type: functional
[6] = test system: Escherichia coli; test: Antibacterial activity against Escherichia coli J-53 after 16 to 24 hrs by twofold serial dilution method; assay type: functional
[7] = test system: Bacillus subtilis; test: Antibacterial activity against Bacillus subtilis BD54 after 16 to 24 hrs by twofold serial dilution method; assay type: functional
[8] = test system: Staphylococcus aureus; test: Antibacterial activity against Staphylococcus aureus Smith infected Swiss-webster mouse assessed as mouse survival at 10 mg/kg, ip administered 15 mins post-infection for 24 hrs relative to control; assay type: functional; conditions: route intraperitoneal
Method in brief: (§1)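 Male pathogen-free Swiss–Webster mice, 20–24 g, with free access to food and water. S. aureus Smith grown to log phase at 37 °C in LB, with CFU estimated from OD600. Cells washed in cold broth and injected IP in 0.5 mL broth. Groups of 5 or 10 mice dosed IP 15 min post-infection with vehicle (10% DMSO/peanut oil) or compound in vehicle. Daptomycin 30 mg/Kg in saline served as control.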

[9] = test system: Staphylococcus aureus; test: Antibacterial activity against Staphylococcus aureus Smith infected Swiss-webster mouse assessed as mouse survival at 30 mg/kg, ip administered 15 mins post-infection for 24 hrs relative to control; assay type: functional; conditions: route intraperitoneal; method in brief: as §1
[10] = test system: Staphylococcus aureus; test: Antibacterial activity against Staphylococcus aureus Smith infected Swiss-webster mouse assessed as mouse survival at 60 mg/kg, ip administered 15 mins post-infection for 24 hrs relative to control; assay type: functional; conditions: route intraperitoneal; method in brief: as §1
[11] = test system: Enterococcus faecalis; test: Antibacterial activity against vancomycin-resistant Enterococcus faecalis after 16 to 24 hrs by twofold serial dilution method

`CC(=O)OCCCCCn1cnc2nc(NCc3ccc(Cl)c(Cl)c3)nc(O)c21` gave an MIC [1] of 2.5 µg/mL (≈ 5.7 µM), an MIC [2] of 1.25 µg/mL (≈ 2.85 µM) and an MIC [3] of 1.25 µg/mL (≈ 2.85 µM). For the same compound, the MIC [4] was 1.25 µg/mL (≈ 2.85 µM), the MIC [5] was 1.25 µg/mL (≈ 2.85 µM) and the MIC [6] was > 80 µg/mL. For the same compound, the MIC [7] was 1.25 µg/mL (≈ 2.85 µM), the survival at 10 mg/kg [8] was 30% and the survival at 30 mg/kg [9] was 50%. It also gave a survival at 60 mg/kg [10] of 80% and an MIC [11] of 5 µg/mL (≈ 11.4 µM).
